For series [1], the target named is T1, Histone-lysine N-methyltransferase SMYD3 (Homo sapiens, UniProt Q9H7B4).
T1 sequence (Q9H7B4 whole entry): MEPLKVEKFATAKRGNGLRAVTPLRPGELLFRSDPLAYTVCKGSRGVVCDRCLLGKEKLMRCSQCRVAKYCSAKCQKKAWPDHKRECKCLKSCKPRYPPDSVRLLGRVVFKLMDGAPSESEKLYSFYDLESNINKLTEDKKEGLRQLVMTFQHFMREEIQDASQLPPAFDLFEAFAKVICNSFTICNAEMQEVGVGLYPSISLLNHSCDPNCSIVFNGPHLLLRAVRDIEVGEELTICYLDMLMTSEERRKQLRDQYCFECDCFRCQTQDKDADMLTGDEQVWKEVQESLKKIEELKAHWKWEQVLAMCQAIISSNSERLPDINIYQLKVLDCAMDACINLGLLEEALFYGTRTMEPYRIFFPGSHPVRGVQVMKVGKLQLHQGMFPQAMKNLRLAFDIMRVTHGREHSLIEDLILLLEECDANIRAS
Briefly: Inhibition of SMYD3 (unknown origin) using MAP3K2 peptide as substrate pretreated for 30 mins followed by substrate addition and measured after 30 mins by MTase Glo reagent based luminescence assay. In a few lines:
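SMYD3 IC50 values taken as mean of duplicate experiments.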

The nature of series [2]: Metabolic stability in human liver microsomes assessed as half life preincubated for 5 mins followed by NADPH addition measured upto 60 mins by LC-MS/MS analysis. Type of series: ADME, Microsome.
A short description of series [3]: Apparent intrinsic clearance in human liver microsomes measured upto 60 mins by LC-MS/MS analysis. It is filed as ADME, Microsome. Particulars: 1 h.
Series [4] in a line: Metabolic stability in mouse liver microsomes assessed as half life preincubated for 5 mins followed by NADPH addition measured upto 60 mins by LC-MS/MS analysis. Type of series: ADME, Microsome.
The nature of series [5]: Apparent intrinsic clearance in mouse liver microsomes measured upto 60 mins by LC-MS/MS analysis. Type of series: ADME, Microsome. Particulars: 1 h.
Series [6] addresses T2, Histone-lysine N-methyltransferase SMYD3 (Homo sapiens) (UniProt Q9H7B4).
T2 sequence (whole entry): T1 sequence (Q9H7B4 whole entry)
Briefly: Irreversible inhibition of SMYD3 (unknown origin) using MAP3K2 peptide as substrate assessed as Kinact pretreated for 5 mins followed by substrate addition and measured after 60 mins by MTase Glo reagent based luminescence assay.

Series [7] has as its target T1, Histone-lysine N-methyltransferase SMYD3. The series is described as follows: Irreversible inhibition of SMYD3 (unknown origin) using MAP3K2 peptide as substrate pretreated for 5 mins followed by substrate addition and measured after 60 mins by MTase Glo reagent based luminescence assay.
For series [8], the target named is T2, Histone-lysine N-methyltransferase SMYD3 (Homo sapiens). Briefly: Irreversible inhibition of SMYD3 (unknown origin) using MAP3K2 peptide as substrate assessed as kinact/Ki ratio pretreated for 5 mins followed by substrate addition and measured after 60 mins by MTase Glo reagent based luminescence assay.
Series [9] has the same target. Briefly: Inhibition of SMYD3 in human HepG2 cells assessed as inhibition of cell proliferation incubated for 3 days by CellTiter-Glo luminescent assay. It is filed as cell-based.
A short description of series [10]: Apparent permeability across basolateral to apical side in human Caco2 cells by LC-MS/MS analysis. Particulars: Caco-2. Type of series: ADME, cell-based. A general note: Passage across Caco-2 layers is used to estimate intestinal permeability.
Series [11] is described as follows: Apparent permeability across apical to basolateral side in human Caco2 cells by LC-MS/MS analysis. Particulars: Caco-2. It is filed as ADME, cell-based.
A short description of series [12]: GSH reactivity in pH 7.4 phosphate buffer assessed as pseudo first -order rate constant at 0.25 mM in presence of glutathione by HPLC-MS analysis. Type of series: physicochemical. Particulars: pH 7.4, 250 µM.
Series [13] has as its target T2, Histone-lysine N-methyltransferase SMYD3 (Homo sapiens). Briefly: Inhibition of SMYD3 in human HepG2 cells assessed as decrease in MAP3K2 methylation at 20 uM incubated for 24 hrs by cIEF based immunoassay relative to control. Type of series: cell-based. An outline of the steps:
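HepG2 cells exposed to 20 μM for 24 h, DMSO control. MAP3K2-me2/me3 quantified by capillary isoelectric focusing in a nanofluidic proteomic immunoassay. Levels expressed relative to DMSO-treated cells.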

For series [14] the target is unchanged. Briefly: Inhibition of SMYD3 in human HepG2 cells assessed as inhibition of anchorage-independent colony formation in 3D culture cells incubated for 1 to 2 weeks by thiazolyl blue tetrazolium bromide based. Type of series: cell-based.
A further series has as its system HepG2. Briefly: Downregulation of SMYD3 in human HepG2 cells at 5 to 20 uM incubated for 24 hrs by Western blot analysis. It is filed as functional. An outline of the steps: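 SMYD3 protein in HepG2 cells probed by Western blot after exposure at 5 and 20 μM, with DMSO control for comparison.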
On the technique in general: In western blotting, separated proteins are transferred to a membrane and probed.

Active and inactive are the calls of the source.

A word on the IC50: it is the concentration at which inhibition is half-maximal. In general, half-life refers to the time needed for the level to fall by half in the phase considered. The GI50 is the concentration that inhibits growth by half. A word on the Papp B→A: it is how fast a substance crosses the layer from the basolateral side. What is called Papp A→B is the apparent permeability from the apical to the basolateral side of a cell layer. As usually defined, the inhibition is the change of the read-out against control, counted positive when it falls.

For the compound `CCOC(=O)N1CCN(C(=O)c2ccc3c(Cl)c4c(nc3c2)CCC4)CC1`, in [1], the half-maximal inhibitory concentration (IC50) worked out at 30.5 µM.

As to `CCOC(=O)N1CCN(C(=O)c2ccc3c(C)c4c(nc3c2)CCCC4)CC1`, in [1], the 50% inhibitory concentration (IC50) is > 750 µM.

For the compound `CCCOC(=O)N1CCN(C(=O)c2ccc3c(Cl)cc(-c4ccc(C)cc4)nc3c2)CC1`, the half-life in series [2] was 36 min; in series [4], 41 min. Besides, the “CLH(app)” value turned out to be 26 uL/min/mL in [3] and 22 uL/min/mL in [5]. Besides, in series [1], the half-maximal inhibitory concentration (IC50) stood at 0.37 µM.

With `CCCOC(=O)N1CCN(C(=O)c2ccc3c(Cl)cc(-c4ccc(C(=O)NC)cc4)nc3c2)CC1`, in series [6], the Kinact came to 0.127 min⁻¹. Moreover, the half-life in [2] was found to be 17 min; in series [4] it was 46 min. The “CLH(app)” value in series [3] was found to be 53 uL/min/mL; in [5], 20 uL/min/mL. In addition, the Ki in series [7] was determined as 3.06 µM. The Ratio in series [8] is 692 M⁻¹ s⁻¹. In addition, the 50% growth inhibitory concentration (GI50) in series [9] is > 100 µM.

Turning to `CCCOC(=O)N1CCN(C(=O)c2ccc3c(Cl)cc(-c4ccc(OC)cc4)nc3c2)CC1`, the half-life was determined as 28 min in [2] and 22 min in [4]. In addition, the “CLH(app)” value in series [3] stood at 32 uL/min/mL; in series [5], 43 uL/min/mL. Besides, the GI50 in series [9] was > 100 µM.

Turning to `CCOC(=O)N1CCN(C(=O)c2ccc3c(Cl)c4c(nc3c2)CCCC4)CC1`, the half-life was found to be 9 min in series [2] and 4 min in series [4]. Also, the “CLH(app)” value amounted to 107 uL/min/mL in series [3] and 245 uL/min/mL in series [5]. For the same compound, the GI50 in [9] is > 100 µM. Also, the IC50 in series [1] worked out at 4.78 µM.

Take `NCCCC(=O)N1CCN(C(=O)c2ccc3c(Cl)c4c(nc3c2)CCCC4)CC1`: in [1], the IC50 is > 750 µM.

Take `CCCOC(=O)N1CCN(C(=O)c2ccc3c(Cl)c4c(nc3c2)CCCC4)CC1`: the IC50 in series [1] was 0.37 µM.

Take `CCCOC(=O)N1CCN(C(=O)c2ccc3c(Cl)c4c(nc3c2)CCCC4)[C@@H](C)C1`: the half-inhibitory concentration (IC50) in [1] was 0.14 µM.

Turning to `CCCOC(=O)N1CCN(C(=O)c2ccc3c(Cl)c4c(nc3c2)CC(CN)CC4)CC1` (stereo not drawn), the Papp B→A in [10] stood at 16.2 ×10⁻⁶ cm/s. For the same compound, the Papp A→B in [11] amounted to 4.43 ×10⁻⁶ cm/s.

`C=CC(=O)Nc1cccc(OC)c1`: in series [12], the K was found to be 3.4 ×10⁻³ /min.

For the compound `CCOC(=O)N1CCN(C(=O)c2ccc3cc4c(nc3c2)CCCC4)CC1`, the IC50 in series [1] was > 750 µM.

With `CCCCOC(=O)N1CCN(C(=O)c2ccc3c(Cl)c4c(nc3c2)CCCC4)CC1`, in [1], the half-inhibitory concentration (IC50) is 0.36 µM.

Regarding `CCCOC(=O)N1CCN(C(=O)c2ccc3c(Cl)ccnc3c2)CC1`, the half-life is 40 min in series [2] and 1 min in series [4]. The “CLH(app)” value in series [3] is on record as 23 uL/min/mL; in [5], 750 uL/min/mL.

On to `CCCOC(=O)N1CCN(C(=O)c2ccc3c(Cl)cc(-c4ccccc4)nc3c2)C[C@H]1C`, for which the inhibition in series [13] worked out at 55%. Besides, the half-life in [2] is 21 min; in series [4], 16 min. The entries for the “CLH(app)” value in series [3] and in [5] were 43 uL/min/mL and 58 uL/min/mL, respectively. Also, the results for the GI50 in series [14] and in series [9] were 0.79 µM and 24.4 µM, respectively. The IC50 in series [1] amounted to 0.17 µM.

With `CCCOC(=O)N1CCN(C(=O)c2ccc3ccc(-c4ccccc4)nc3c2)C[C@H]1C`, the inhibition entry in series [13] was “inactive”. The GI50 in series [14] is > 10 µM; in [9], 60.8 µM. The IC50 in series [1] was > 250 µM.

For the compound `CCCOC(=O)N1CCN(C(=O)c2ccc3c(Cl)c4c(nc3c2)CCCC4)[C@H](C)C1`, the IC50 in [1] was 0.25 µM.

As for `CCOC(=O)N1CCN(C(=O)c2ccc3c(Cl)c4c(nc3c2)CCCCC4)CC1`, the IC50 in [1] amounted to 20.4 µM.

Regarding `CCCOC(=O)N1CCN(C(=O)c2ccc3c(Cl)c4c(nc3c2)CC(CN)CC4)[C@@H](C)C1` (stereo partly drawn), the IC50 in series [1] was 0.067 µM. Also, in series [12], the K is listed as 0.5 ×10⁻³ /min.

As for `CCCOC(=O)N1CCN(C(=O)c2ccc3c(Cl)cc(-c4ccccc4)nc3c2)CC1`, the Kinact in series [6] worked out at 0.193 min⁻¹. Besides, the half-life in series [2] came to 33 min; in series [4], 13 min. Besides, the “CLH(app)” value in [3] is listed as 28 uL/min/mL; in series [5], 70 uL/min/mL. For the same compound, in series [7], the Ki is 3.9 µM. In addition, the Ratio in series [8] stood at 833 M⁻¹ s⁻¹. In addition, the GI50 in [9] is > 100 µM. Besides, the IC50 in [1] was found to be 0.3 µM.

For the compound `COC(=O)N1CCN(C(=O)c2ccc3c(Cl)c4c(nc3c2)CCCC4)CC1`, the IC50 in [1] worked out at 123 µM.

Consider `CCCOC(=O)N1CCN(C(=O)c2ccc3c(Cl)cc(-c4ccc(C5(N)CC5)cc4)nc3c2)C[C@H]1C`, for which, in series [6], the Kinact was 0.055 min⁻¹. In addition, the inhibition in [13] was 66%. The half-life in series [2] came to 35 min; in [4] it was 52 min. Besides, the “CLH(app)” value stood at 20 uL/min/mL in series [3] and 13 uL/min/mL in series [5]. In addition, the Ki in series [7] came out at 0.44 µM. The Ratio in [8] was 2110 M⁻¹ s⁻¹. In addition, the GI50 in series [14] was found to be 1.04 µM; in series [9], 17.7 µM. For the same compound, the IC50 in series [1] came out at 0.0117 µM. For the same compound, in the series with HepG2, the “inhibition (INH)” value is given as 50%.

On to `NCCOC(=O)N1CCN(C(=O)c2ccc3c(Cl)c4c(nc3c2)CCCC4)CC1`, for which the IC50 in [1] amounted to 132 µM.

Consider `CCCOC(=O)N1CCN(C(=O)c2ccc3c(Cl)c4c(nc3c2)CCCC4)C(C)C1` (racemic), for which the K in [12] was 0.8 ×10⁻³ /min.

The values are drawn from ChEMBL document CHEMBL4304770, “Discovery of Irreversible Inhibitors Targeting Histone Methyltransferase, SMYD3” (ACS Med Chem Lett, 2019).
